Test results: ChEMBL document CHEMBL3244181, “Synthesis and biological activity of cocaine analogues. 2. 6H-[2]Benzopyrano[4,3-c]pyridin-6-ones” (J Med Chem, 1979)

Columns and labels:
[1] = Inhibition of [3H]norepinephrine reuptake at norepinephrine transporter in CD Charles River albino rat brain synaptosomes after 5 mins by scintillation counting analysis; assay type: subcellular
Procedure, shortened: (§1)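 Synaptosomes were taken from the 0.8/1.2 M sucrose gradient interface and resuspended in Krebs Ringer phosphate with pargyline (1.6 mg/100 mL) and glucose (237 mg/100 mL). They were incubated with unlabelled norepinephrine and [3H]norepinephrine for 5 min at 30 °C, quenched with cold buffer, and pelleted at 10000g. Pellet counts, minus post-incubation tracer blanks, gave % inhibition as (control − sample)/control cpm.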

Rattus norvegicus [2] = species on record: Rattus norvegicus; experiment: Inhibition of [3H]norepinephrine reuptake at norepinephrine transporter in CD Charles River albino rat brain synaptosomes at 10^-5 M after 5 mins by scintillation counting analysis; assay type: subcellular; procedure, shortened: as §1
[3] = biological target: Sodium-dependent serotonin transporter (Homo sapiens) (UniProt P31645); experiment: Inhibition of serotonin reuptake at SERT (unknown origin) at 10^-5 M
[4] = biological target: Sodium-dependent dopamine transporter (Homo sapiens) (UniProt Q01959); experiment: Inhibition of dopamine reuptake at DAT (unknown origin) at 10^-5 M
Rattus norvegicus [5] = species on record: Rattus norvegicus; experiment: Inhibition of [3H]norepinephrine reuptake at norepinephrine transporter in rat brain at 10^-5 M by scintillation counting analysis; assay type: tissue-based

Sodium-dependent serotonin transporter (Homo sapiens), sequence (P31645 whole entry, looked up): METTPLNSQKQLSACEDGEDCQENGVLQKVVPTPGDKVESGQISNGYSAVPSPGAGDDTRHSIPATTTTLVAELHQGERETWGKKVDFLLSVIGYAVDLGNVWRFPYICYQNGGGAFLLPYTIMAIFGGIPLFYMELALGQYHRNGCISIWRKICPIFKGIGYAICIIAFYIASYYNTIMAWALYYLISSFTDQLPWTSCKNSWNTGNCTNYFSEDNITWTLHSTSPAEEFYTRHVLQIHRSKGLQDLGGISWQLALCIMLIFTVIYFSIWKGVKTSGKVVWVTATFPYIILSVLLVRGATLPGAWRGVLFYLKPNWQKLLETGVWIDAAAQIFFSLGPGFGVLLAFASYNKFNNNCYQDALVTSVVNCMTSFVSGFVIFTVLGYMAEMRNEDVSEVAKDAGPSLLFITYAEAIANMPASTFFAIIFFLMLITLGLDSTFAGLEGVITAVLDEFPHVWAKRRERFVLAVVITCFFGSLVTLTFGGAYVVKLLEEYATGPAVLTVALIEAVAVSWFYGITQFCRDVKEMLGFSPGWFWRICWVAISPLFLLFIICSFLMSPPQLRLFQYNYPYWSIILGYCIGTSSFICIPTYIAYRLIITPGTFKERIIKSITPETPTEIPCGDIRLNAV
Sodium-dependent dopamine transporter (Homo sapiens), sequence (Q01959 whole entry): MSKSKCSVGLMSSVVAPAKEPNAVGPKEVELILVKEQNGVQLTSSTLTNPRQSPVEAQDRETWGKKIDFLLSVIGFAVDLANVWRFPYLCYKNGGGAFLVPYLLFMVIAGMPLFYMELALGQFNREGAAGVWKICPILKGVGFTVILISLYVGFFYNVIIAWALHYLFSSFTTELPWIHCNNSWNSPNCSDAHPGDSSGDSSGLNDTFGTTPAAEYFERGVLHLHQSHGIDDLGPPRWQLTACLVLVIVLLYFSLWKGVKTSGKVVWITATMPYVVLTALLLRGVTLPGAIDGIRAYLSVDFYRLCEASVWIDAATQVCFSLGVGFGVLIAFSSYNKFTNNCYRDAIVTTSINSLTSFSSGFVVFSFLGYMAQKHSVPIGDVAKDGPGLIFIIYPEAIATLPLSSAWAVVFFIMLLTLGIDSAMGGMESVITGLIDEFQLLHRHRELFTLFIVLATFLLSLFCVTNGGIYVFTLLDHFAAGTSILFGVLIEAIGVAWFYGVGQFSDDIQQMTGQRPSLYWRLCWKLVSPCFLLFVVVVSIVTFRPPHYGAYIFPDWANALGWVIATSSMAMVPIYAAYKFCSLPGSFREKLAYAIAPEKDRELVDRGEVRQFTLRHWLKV

Structure (SMILES)	IC50 [1] [µM]	inhibition (Rattus norvegicus [2]) [%]	inhibition [3] [%]	inhibition [4] [%]	inhibition (Rattus norvegicus [5]) [%]
CN1[C@@H]2CC[C@H]1C[C@H](OC(=O)c1ccccc1)C2	5.6	–	–	–	–
CN1CC[C@H]2OC(=O)c3ccccc3[C@@H]2C1 (relative stereo)	320	36	0	3	11
COC(=O)[C@H]1[C@@H](OC(=O)c2ccccc2)C[C@@H]2CC[C@H]1N2C [COCAINE]	0.575	–	–	–	–
CN1CC[C@H]2OC(=O)c3ccccc3[C@H]2C1 (relative stereo)	650	0	–	–	–
CN1CCc2oc(=O)c3ccccc3c2C1	320	–	–	–	–
